Results reported in ChEMBL document CHEMBL1122033, “Chemistry and hypoglycemic activity of N-[[(Dialkylamino)alkoxy]phenyl]benzamidines” (J Med Chem, 1982).
“And” between values parts separate entries of the source, which are not always exact repeats. Equal entries are not always repeated.

Legend:
[1] = (§1) Lethal dose required to produce 50% lethality in male and female carworth farms CF-1 strain mice weighing 16-25 g administered orally; type: toxicity, organism-based; details: both, CF-1, mouse, in vivo, po
Method in brief: (§2)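 Four mice per dose level. Drug dissolved in distilled water and suspended in 0.5% carboxymethylcellulose or 0.5% gelatin, with pH adjusted by 1 N HCl or 1 N NaOH where the drug tolerated it. Doses logarithmically spaced, given orally or intraperitoneally. Mice observed 7 days after dosing. LD50 derived by the Bliss method, expressed in mg/kg.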

Monkey [2] = assay: Evaluated in normal, fasted monkey for the percentage reduction in blood glucose level as compared to pretreatment blood glucose values at a dose of 50 mg of free base / kg body weight administered orally; type: functional, Cercopithecidae
Method in brief: (§3)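 Male and female rhesus monkeys (2–3 kg) were food-deprived, with water, for 18 h. Pretreatment blood was taken from the popliteal vein. Dosing was oral by stomach tube, with repeat sampling 5 h post-dose. Results are percent reduction in blood glucose relative to pretreatment values.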

Monkey [3] = assay: Evaluated in normal, fasted monkey for the percentage reduction in blood glucose level as compared to pretreatment blood glucose values at a dose of 60 mg of free base / kg body weight administered orally; type: functional, Cercopithecidae; method in brief: as §3
Rattus norvegicus [4] = assay: Blood sugar lowering (hypoglycemic activity) in the glucose-primed rat at a dose of 100 mg/kg; Decrease in blood sugar level.; type: functional
Method in brief: (§4)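 Male Sprague–Dawley rats, 140–150 g, groups of six, fasted 16 h. Each rat got 100 mg glucose s.c. in 0.5 mL isotonic NaCl, then the test agent at once orally as an aqueous carboxymethylcellulose suspension (0.5 mL); controls got vehicle. At 2 h, under light ether, blood was taken by cardiac puncture. Glucose was read by Autoanalyzer (Hoffman method). Values are percent difference from vehicle controls.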

Monkey [5] = assay: Evaluated in normal, fasted monkey for the percentage reduction in blood glucose level as compared to pretreatment blood glucose values at a dose of 25 mg of free base / kg body weight administered orally; type: functional, Cercopithecidae; method in brief: as §3
Rattus norvegicus [6] = assay: Evaluated in alloxanized, diabetic rat for the percentage reduction in blood glucose level as compared to pretreatment blood glucose values at a dose of 150 mg of free base / kg body weight administered orally; type: functional
Method in brief: (§5)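 Three days later, rats positive for urine glucose (reagent strip) formed groups of six. Tail-vein blood was taken before oral dosing and again at 5 h. Percent reduction is versus pretreatment glucose.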

Rattus norvegicus [7] = assay: Evaluated in glucose-primed, fasted rat for the percentage reduction in blood glucose level as compared to control groups at a dose of 100 mg of free base / kg body weight administered orally; type: functional; method in brief: as §4
Rattus norvegicus [8] = assay: Evaluated in glucose-primed, fasted rat for the percentage reduction in blood glucose level as compared to control groups at a dose of 150 mg of free base / kg body weight administered orally; type: functional; method in brief: as §4
[9] = Lethal dose required to produce 50% lethality in male and female carworth farms CF-1 strain mice weighing 16-25 g administered intraperitoneally; type: toxicity, organism-based; details: both, CF-1, mouse, in vivo, ip; method in brief: as §2
Rattus norvegicus [10] = assay: Evaluated in glucose-primed, fasted rat for the percentage reduction in blood glucose level as compared to control groups at a dose of 50 mg of free base / kg body weight administered orally; type: functional; method in brief: as §4
Cavia porcellus [11] = assay: Evaluated in normal, fasted guinea pig for the percentage reduction in blood glucose level as compared to pretreatment blood glucose values at a dose of 100 mg of free base / kg body weight administered orally
Rattus norvegicus [12] = assay: Evaluated in alloxanized, diabetic rat for the percentage reduction in blood glucose level as compared to pretreatment blood glucose values at a dose of 100 mg of free base / kg body weight administered orally; type: functional; method in brief: as §5
Rattus norvegicus [13] = assay: Evaluated in glucose primed, adrenalectomized rat for the percentage reduction in blood glucose level as compared to pretreatment blood glucose values at a dose of 25 mg of free base / kg body weight administered orally; type: functional
Method in brief: (§6)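 Male Sprague–Dawley rats were adrenalectomized 7 days before testing, fasted 16 h, and given 100 mg glucose s.c. per rat. Drug was given orally at once; controls received an equal volume of saline. Blood was taken by cardiac puncture after 2 h. Percent reduction in blood glucose is versus pretreatment values.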

Rattus norvegicus [14] = assay: Compound was evaluated for the blood sugar lowering (hypoglycemic activity) in the glucose-primed rat at a dose of 100 mg/kg; Increase in blood sugar level.; type: functional; method in brief: as §4
[15] = Lethality in 50% (LD50) of male and female CF-1 strain mice weighing 16-25g, intraperitoneal administration; type: ADME, organism-based; details: both, CF-1, mouse, in vivo, ip; method in brief: as §2
[16] = Dose that produces lethality in 50% (LD50) of male and female carworth farms CF-1 strain mice weighing 16-25 g oral (po) route of administration; type: ADME, organism-based; details: both, CF-1, mouse, in vivo; method in brief: as §2
Rattus norvegicus [17] = assay: Compound was evaluated for the blood sugar lowering (hypoglycemic activity ) in the glucose-primed rat at a dose of 50 mg of base/kg; type: functional; method in brief: as §4
Cavia porcellus [18] = assay: Evaluated in normal, fasted guinea pig for the percentage reduction in blood glucose level as compared to pretreatment blood glucose values at a dose of 100 mg of free base / kg body weight administered orally; type: functional
Method in brief: (§7)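 Male and female Hartley guinea pigs, 450–500 g, were food-deprived (water allowed) 18 h and split by sex into groups of four. A zero-time blood sample was taken by cardiac puncture, then drug was given, and blood was drawn again 5 h later. Percent reduction in blood glucose is relative to pretreatment values.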

Rattus norvegicus [19] = assay: Evaluated in glucose-primed, fasted rat for the percentage reduction in blood glucose level as compared to control groups at a dose of 25 mg of free base / kg body weight administered orally; type: functional; method in brief: as §4
[20] = as §1; details: both, CF-1, rat, in vivo, po
Rattus norvegicus [21] = assay: Evaluated in glucose-primed, fasted rat for the percentage reduction in blood glucose level as compared to control groups at a dose of 10 mg of free base / kg body weight administered orally; type: functional; method in brief: as §4
Monkey [22] = assay: Evaluated in normal, fasted monkey for the percentage reduction in blood glucose level as compared to pretreatment blood glucose values at a dose of 70 mg of free base / kg body weight administered orally; type: functional, Cercopithecidae; method in brief: as §3
Rattus norvegicus [23] = assay: Evaluated in alloxanized, diabetic rat for the percentage reduction in blood glucose level as compared to pretreatment blood glucose values at a dose of 200 mg of free base / kg body weight administered orally; type: functional; method in brief: as §5
Cavia porcellus [24] = assay: Evaluated in normal, fasted guinea pig for the percentage reduction in blood glucose level after 5 hr as compared to pretreatment blood glucose values at a dose of 125 mg of free base / kg body weight administered orally; type: functional; method in brief: as §7
Rattus norvegicus [25] = assay: Evaluated in glucose-primed, fasted rat for the percentage reduction in blood glucose level after 2 h as compared to control groups at a dose of 25 mg of free base / kg body weight administered orally; type: functional; method in brief: as §4
Rattus norvegicus [26] = assay: Evaluated in glucose-primed, fasted rat for the percentage reduction in blood glucose level after 2 hr as compared to control groups at a dose of 10 mg of free base / kg body weight administered orally; type: functional; method in brief: as §4
Rattus norvegicus [27] = assay: Evaluated in glucose-primed, fasted rat for the percentage reduction in blood glucose level after 2 hr as compared to control groups at a dose of 500 mg of free base / kg body weight administered orally; type: functional; method in brief: as §4
Monkey [28] = assay: Evaluated in normal, fasted monkey for the percentage reduction in blood glucose level after 5 hr as compared to pretreatment blood glucose values at a dose of 40 mg of free base / kg body weight administered orally; type: functional, Cercopithecidae; method in brief: as §3
Monkey [29] = assay: Evaluated in normal, fasted monkey for the percentage reduction in blood glucose level after 5 hr as compared to pretreatment blood glucose values at a dose of 20 mg of free base / kg body weight administered orally; type: functional, Cercopithecidae; method in brief: as §3
Cavia porcellus [30] = assay: Evaluated in normal, fasted guinea pig for the percentage reduction in blood glucose level after 5 hr as compared to pretreatment blood glucose values at a dose of 100 mg of free base / kg body weight administered orally; type: functional; method in brief: as §7
Cavia porcellus [31] = assay: Evaluated in normal, fasted guinea pig for the percentage reduction in blood glucose level after 5 hr as compared to pretreatment blood glucose values at a dose of 160 mg of free base / kg body weight administered orally; type: functional; method in brief: as §7
Rattus norvegicus [32] = assay: Evaluated in glucose-primed, fasted rat for the percentage reduction in blood glucose level after 2 hr as compared to control groups at a dose of 250 mg of free base / kg body weight administered orally; type: functional; method in brief: as §4
Rattus norvegicus [33] = assay: Evaluated in glucose primed, adrenalectomized rat for the percentage reduction in blood glucose level after 2 hr as compared to pretreatment blood glucose values at a dose of 20 mg of free base / kg body weight administered orally; type: functional; method in brief: as §6
Rattus norvegicus [34] = assay: Evaluated in glucose primed, adrenalectomized rat for the percentage reduction in blood glucose level after 2 hr as compared to pretreatment blood glucose values at a dose of 10 mg of free base / kg body weight administered orally; type: functional; method in brief: as §6
Cavia porcellus [35] = assay: Evaluated in normal, fasted guinea pig for the percentage reduction in blood glucose level after 5 hr as compared to pretreatment blood glucose values at a dose of 150 mg of free base / kg body weight administered orally; type: functional; method in brief: as §7

Br.CC(C)N(CCOc1ccc(N/C(=N\c2ccccc2)c2ccccc2)cc1)C(C)C
LD50 [1]: 900 mg/kg | Reduction (Monkey [2]): 31.9% | Reduction (Monkey [3]): 45% | Change (Rattus norvegicus [4]): 31.2% | Reduction (Monkey [5]): 0% | Reduction (Rattus norvegicus [6]): 37.3% | Reduction (Rattus norvegicus [7]): 31.2% | Reduction (Rattus norvegicus [8]): 32% | LD50 [9]: 273 mg/kg | Reduction (Rattus norvegicus [10]): 12.9% | Reduction (Cavia porcellus [11]): 10.6% | Reduction (Rattus norvegicus [12]): 16.5% | Reduction (Rattus norvegicus [13]): 33.4%

Br.c1ccc(/N=C(\Nc2ccc(OCCN3CCCC3)cc2)c2ccccc2)cc1
Change (Rattus norvegicus [14]): 35% | LD50 [15]: 117 mg/kg | LD50 [16]: 500 mg/kg

Br.CC(C)N(CCCOc1ccc(N/C(=N\c2ccccc2)c2ccccc2)cc1)C(C)C
Reduction (Monkey [2]): 26.5% | Reduction (Monkey [3]): 32.3% | Reduction (Monkey [5]): 0% | Change (Rattus norvegicus [17]): 32.2% | Reduction (Cavia porcellus [18]): 33.5% and 20% | Reduction (Rattus norvegicus [19]): 21.2% | LD50 [20]: 347 mg/kg | LD50 [9]: 140 mg/kg | Reduction (Rattus norvegicus [21]): 10.9% | Reduction (Monkey [22]): 39% | Reduction (Rattus norvegicus [10]): 32.2% | Reduction (Rattus norvegicus [23]): 21.5% | Reduction (Rattus norvegicus [12]): 15% | Reduction (Rattus norvegicus [13]): 30.6%

Cc1ccc(S(=O)(=O)NC(=O)NN2CCCCCC2)cc1 [TOLAZAMIDE]
Reduction (Cavia porcellus [24]): 26.7% | Reduction (Rattus norvegicus [25]): 50% | Reduction (Rattus norvegicus [26]): 28.1% | Reduction (Rattus norvegicus [27]): 51.1% | Reduction (Monkey [28]): 26.7% | Reduction (Monkey [29]): 11% | Reduction (Cavia porcellus [30]): 33.5% | Reduction (Cavia porcellus [31]): 25% | Reduction (Rattus norvegicus [32]): 42.9% | Reduction (Rattus norvegicus [33]): 85.6% | Reduction (Rattus norvegicus [12]): 0% | Reduction (Rattus norvegicus [34]): 75.8% | Reduction (Cavia porcellus [35]): 30.4%
